Source: ChEMBL document CHEMBL1124851, “Synthesis of (R)-(-)- and (S)-(+)-4-fluorodeprenyl and (R)-(-)- and (S)-(+)-[N-11C-methyl]-4-fluorodeprenyl and positron emission tomography studies in baboon brain” (J Med Chem, 1990)

Key:
[1] = The absolute striatal uptake of the carbon-11 labeled compound at 60 min was determined in baboon; format: ADME; conditions: papio hamadryas, 1 h
Method in brief: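 PET in one young adult female baboon (Papio anubis, 12.6 kg). Anaesthesia was ketamine (10 mg/kg), then isoflurane/nitrous oxide maintenance. The same animal was used for three experiments, at least two weeks apart.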

[2] = Peak plasma radioactivity for the carbon-11 labeled compound was determined at 0.5 min after injection in baboon; (Range = 0.08-0.11); format: ADME, cell-free; conditions: papio hamadryas
[3] = Peak plasma radioactivity for the carbon-11 labeled compound was determined at 1.5 min after injection in baboon; (Range = 0.08-0.11); format: ADME, cell-free; conditions: papio hamadryas, 0.025 h
[4] = The amount of unchanged tracer in baboon plasma was determined 1 min after injection of the carbon-11 labeled compound; format: ADME, cell-free; conditions: papio hamadryas, read-out: Unchanged tracer
Method in brief: (§1)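 Arterial plasma was sampled at 1, 10, 30 and 60 min after tracer injection in the baboon. Unchanged [N-11C-methyl]-4-fluorodeprenyl was measured by HPLC on a C18 Spherisorb 5 ODS column (250 × 4.6 mm). Mobile phase was methanol–0.05 N ammonium formate (70–30%) at 1 mL/min, with UV at 254 nm. Results are given as percent unchanged tracer.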

[5] = The amount of unchanged tracer in baboon plasma was determined 30 min after injection of the carbon-11 labeled compound; format: ADME, cell-free; conditions: papio hamadryas, read-out: Unchanged tracer; method in brief: as §1
[6] = The amount of unchanged tracer in baboon plasma was determined 60 min after injection of the carbon-11 labeled compound; format: ADME, cell-free; conditions: papio hamadryas, read-out: Unchanged tracer; method in brief: as §1
[7] = The amount of unchanged tracer in baboon plasma was determined 10 min after injection of the carbon-11 labeled compound; format: ADME, cell-free; conditions: papio hamadryas, read-out: Unchanged tracer; method in brief: as §1
[8] = molecular target: T1, Monoamine oxidase (Homo sapiens, UniProt P21397+P27338); assay: In vitro inhibitory activity against Monoamine oxidase in baboon brain was determined; format: tissue-based, Papio hamadryas; conditions: target entry is the homologue from another species
T1 sequence (P21397 whole entry): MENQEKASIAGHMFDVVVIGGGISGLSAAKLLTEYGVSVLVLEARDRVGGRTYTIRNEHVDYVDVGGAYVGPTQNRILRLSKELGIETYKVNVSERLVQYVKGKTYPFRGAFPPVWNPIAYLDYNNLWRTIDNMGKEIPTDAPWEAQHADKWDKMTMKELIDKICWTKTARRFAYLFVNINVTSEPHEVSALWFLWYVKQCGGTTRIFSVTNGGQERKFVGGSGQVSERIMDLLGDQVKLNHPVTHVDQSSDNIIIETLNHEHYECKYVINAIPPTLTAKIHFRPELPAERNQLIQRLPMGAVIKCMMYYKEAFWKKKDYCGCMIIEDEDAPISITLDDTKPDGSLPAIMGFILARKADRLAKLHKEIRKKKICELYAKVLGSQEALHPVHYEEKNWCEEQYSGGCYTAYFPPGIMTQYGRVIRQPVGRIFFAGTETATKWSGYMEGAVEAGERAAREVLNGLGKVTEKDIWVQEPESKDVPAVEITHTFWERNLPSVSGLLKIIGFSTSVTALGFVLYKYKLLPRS
T1 sequence (P27338 whole entry): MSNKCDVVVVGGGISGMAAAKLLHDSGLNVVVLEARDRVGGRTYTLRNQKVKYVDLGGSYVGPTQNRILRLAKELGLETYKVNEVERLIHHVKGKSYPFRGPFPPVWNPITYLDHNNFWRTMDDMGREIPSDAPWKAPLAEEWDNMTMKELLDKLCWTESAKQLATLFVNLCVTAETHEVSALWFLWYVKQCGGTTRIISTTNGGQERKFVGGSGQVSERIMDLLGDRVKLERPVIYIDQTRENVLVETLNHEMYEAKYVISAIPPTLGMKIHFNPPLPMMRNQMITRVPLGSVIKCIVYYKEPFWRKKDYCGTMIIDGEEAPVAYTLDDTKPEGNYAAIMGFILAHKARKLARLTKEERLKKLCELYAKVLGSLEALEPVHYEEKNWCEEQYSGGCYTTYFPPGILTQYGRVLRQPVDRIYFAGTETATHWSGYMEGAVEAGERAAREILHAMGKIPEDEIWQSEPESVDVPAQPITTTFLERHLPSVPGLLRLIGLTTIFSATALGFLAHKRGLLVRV

SMILES	% injected dose/cm3 [1] [%]	Peak radioactivity in blood [2] [% injected dose cm**-3]	Peak radioactivity in blood [3] [% injected dose cm**-3]	remaining at 1 min [4] [%]	remaining at 0.5 h [5] [%]	remaining at 1 h [6] [%]	remaining at 10 min [7] [%]	IC50 [8] [nM]	Uptake [1]
C#CCN([11CH3])[C@H](C)Cc1ccc(F)cc1	0.053	0.11	0.01	96	20	14	50		
C#CCN(C)[C@H](C)Cc1ccc(F)cc1								41.7	
C#CCN(C)[C@@H](C)Cc1ccc(F)cc1	0.021	0.11	0.01	98	30	22	61		
C#CCN(C)C(C)Cc1ccc(F)cc1 (stereo not drawn)		0.11	0.01	96	16	15	43		0.041 % injected dose cm**-3
C#CCN(C)[C@H](C)Cc1ccccc1 [SELEGILINE]									0.057%
